Experimental data as given in ChEMBL document CHEMBL1149790, “Synthesis of some novel thiourea derivatives obtained from 5-[(4-aminophenoxy)methyl]-4-alkyl/aryl-2,4-dihydro-3H-1,2,4-triazole-3-thiones and evaluation as antiviral/anti-HIV and anti-tuberculosis agents” (Eur J Med Chem, 2008).
≈ marks a conversion by molar mass, not a printed value.

Key:
Coxsackievirus B4 [1] = assay: Antiviral activity against Coxsackie virus B4 in african green monkey Vero cells assessed as reduction of virus-induced cytopathogenicity; assay type: functional; conditions: Enterovirus B
Outline: (§1)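 Confluent cell monolayers (E6SM, HEL, HeLa or Vero, per line) inoculated with 100 CCID50 virus; 1 h adsorption, residual virus removed, then incubated with compound at 400, 200, 100 … µg/ml. Cytopathicity scored once complete in untreated virus controls; MIC = concentration inhibiting virus-induced cytopathicity.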

Human alphaherpesvirus 1 [2] = assay: Antiviral activity against thymidine kinase deficient and acyclovir resistant HSV1 KOS in human HEL cells assessed as reduction of virus-induced cytopathogenicity; assay type: functional; conditions: Human alphaherpesvirus 1, KOS; outline: as §1
Human respirovirus 3 = assay: Antiviral activity against Parainfluenza 3 virus in african green monkey Vero cells assessed as reduction of virus-induced cytopathogenicity; assay type: functional; outline: as §1
Human alphaherpesvirus 1 [3] = assay: Antiviral activity against HSV1 KOS in human E6SM cells assessed as reduction of virus-induced cytopathogenicity; assay type: functional; conditions: Human alphaherpesvirus 1, KOS; outline: as §1
[4] = test system: Vesicular stomatitis virus; assay: Antiviral activity against vesicular stomatitis virus in human HeLa cells assessed as inhibition of virus-induced cytopathogenicity; assay type: functional; outline: as §1
[5] = test system: Respiratory syncytial virus; assay: Antiviral activity against respiratory syncytial virus in human HeLa cells assessed as inhibition of virus-induced cytopathogenicity; assay type: functional; outline: as §1
[6] = Cytotoxicity against human HeLa cells; assay type: cell-based
Outline: (§2)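 Uninfected cell cultures exposed to test compounds alongside antiviral assays; minimum cytotoxic concentration (MCC) = concentration causing a microscopically detectable alteration of cell morphology.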

Coxsackievirus B4 [7] = assay: Antiviral activity against Coxsackie virus B4 in human HeLa cells assessed as inhibition of virus-induced cytopathogenicity; assay type: functional; conditions: Enterovirus B; outline: as §1
[8] = test system: Vesicular stomatitis virus; assay: Antiviral activity against in Vesicular stomatitis virus in human HEL cells assessed as reduction of virus-induced cytopathogenicity; assay type: functional; outline: as §1
Sindbis virus = assay: Antiviral activity against Sindbis virus in african green monkey Vero cells assessed as reduction of virus-induced cytopathogenicity; assay type: functional; outline: as §1
[9] = Cytotoxicity against human MT4 cells by MTT assay; assay type: cell-based
Outline: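 Mock-infected MT-4 cells (6 × 10⁵ cells/ml) with serial five-fold compound dilutions in triplicate; MTT reduction read at 540 and 690 nm after 5 days, median OD of three wells; CC50 = concentration reducing OD540 of mock-infected control by 50%.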

[10] = Cytotoxicity against human HEL cells assessed as alteration of cell morphology; assay type: cell-based; outline: as §2
[11] = test system: Mammalian orthoreovirus 1; assay: Antiviral activity against Reo virus 1 in african green monkey Vero cells assessed as reduction of virus-induced cytopathogenicity; assay type: functional; outline: as §1
Human alphaherpesvirus 2 [12] = assay: Antiviral activity against HSV2 G in human E6SM cells assessed as reduction of virus-induced cytopathogenicity; assay type: functional; conditions: Human alphaherpesvirus 2, G; outline: as §1
Human alphaherpesvirus 1 [13] = assay: Antiviral activity against HSV1 KOS in human HEL cells assessed as reduction of virus-induced cytopathogenicity; assay type: functional; conditions: Human alphaherpesvirus 1, KOS; outline: as §1
[14] = test system: Human immunodeficiency virus 1; assay: Antiviral activity against HIV1 3B in human MT4 cells assessed as protection against virus-induced cytopathogenicity by MTT assay; assay type: functional, organism-based; parameters: Activity: concentration or dose not given beside the values; conditions: for IC50: Human immunodeficiency virus 1, 3B, MT4
Outline: (§3)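 MT-4 cells at 6 × 10⁵ cells/ml infected with HIV-1 IIIB or HIV-2 ROD at 100–300 CCID50; compounds in serial five-fold dilutions, triplicate mock- and virus-infected wells. MTT viability read at 540 and 690 nm after 5 days, median OD of three wells; EC50 = 50% protection from viral cytopathic effect.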

[15] = test system: Vesicular stomatitis virus; assay: Antiviral activity against in Vesicular stomatitis virus in human E6SM cells assessed as reduction of virus-induced cytopathogenicity; assay type: functional; outline: as §1
Vero = assay: Cytotoxicity against african green monkey Vero cells; assay type: cell-based; conditions: chlorocebus sabaeus; outline: as §2
[16] = Cytotoxicity against human E6SM cells; assay type: cell-based; conditions: E6SM cells; outline: as §2
[17] = test system: Human immunodeficiency virus 2; assay: Antiviral activity against HIV2 ROD in human MT4 cells assessed as protection against virus-induced cytopathogenicity by MTT assay; assay type: functional, organism-based; parameters: Activity: concentration or dose not given beside the values; conditions: for IC50: Human immunodeficiency virus 2, ROD, MT4; outline: as §3
Human alphaherpesvirus 1 [18] = assay: Antiviral activity against thymidine kinase deficient and acyclovir resistant HSV1 KOS in human E6SM cells assessed as reduction of virus-induced cytopathogenicity; assay type: functional; conditions: Human alphaherpesvirus 1, KOS; outline: as §1
Punta Toro virus = assay: Antiviral activity against Punta Toro virus in african green monkey Vero cells assessed as reduction of virus-induced cytopathogenicity; assay type: functional; outline: as §1
Human alphaherpesvirus 2 [19] = assay: Antiviral activity against HSV2 G in human HEL cells assessed as reduction of virus-induced cytopathogenicity; assay type: functional; conditions: Human alphaherpesvirus 2, G; outline: as §1

SMILES	MIC (Coxsackievirus B4 [1])	MIC (Human alphaherpesvirus 1 [2])	MIC (Human respirovirus 3)	MIC (Human alphaherpesvirus 1 [3])	MIC [4]	MIC [5]	MCC [6]	MIC (Coxsackievirus B4 [7])	MIC [8]	MIC (Sindbis virus)	CC50 [9]	MCC [10]	MIC [11]	MIC (Human alphaherpesvirus 2 [12])	MIC (Human alphaherpesvirus 1 [13])	Activity [14]	IC50 [14]	MIC [15]	Activity (Vero)	MCC [16]	also measured
C=CCNC(=S)Nc1ccc(-c2n[nH]c(=S)n2C)cc1	> 80 µg/mL	240 µg/mL (≈ 786 µM)	> 80 µg/mL	240 µg/mL (≈ 786 µM)	> 80 µg/mL	> 80 µg/mL	400 µg/mL	> 80 µg/mL	> 80 µg/mL	> 80 µg/mL	78.2 µg/mL (≈ 256 µM)	400 µg/mL	> 80 µg/mL	240 µg/mL (≈ 786 µM)	240 µg/mL (≈ 786 µM)	9.5%	> 78.2 µg/mL	> 80 µg/mL	400 µg/mL	400 µg/mL	Activity [17]: 1%; IC50 [17]: > 78.2 µg/mL; MIC (Human alphaherpesvirus 1 [18]): 240 µg/mL (≈ 786 µM); MIC (Punta Toro virus): > 80 µg/mL; MIC (Human alphaherpesvirus 2 [19]): 240 µg/mL (≈ 786 µM)
C=CCn1c(-c2ccc(NC(=S)NC)cc2)n[nH]c1=S	> 80 µg/mL	240 µg/mL (≈ 786 µM)	> 80 µg/mL	240 µg/mL (≈ 786 µM)	> 80 µg/mL	> 80 µg/mL	400 µg/mL	> 80 µg/mL	> 80 µg/mL	> 80 µg/mL	80.9 µg/mL (≈ 265 µM)	400 µg/mL	> 80 µg/mL	240 µg/mL (≈ 786 µM)	240 µg/mL (≈ 786 µM)	9%	> 80.9 µg/mL	> 80 µg/mL	>= 80 ug ml-1	400 µg/mL	Activity [17]: 0%; IC50 [17]: > 80.9 µg/mL; MIC (Human alphaherpesvirus 1 [18]): 240 µg/mL (≈ 786 µM); MIC (Punta Toro virus): > 80 µg/mL; MIC (Human alphaherpesvirus 2 [19]): 240 µg/mL (≈ 786 µM)
C=CCNC(=S)Nc1ccc(-c2nnc(SCc3ccc(Cl)cc3Cl)n2-c2ccccc2)cc1	> 16 µg/mL	> 16 µg/mL	> 16 µg/mL	> 16 µg/mL	> 16 µg/mL	> 16 µg/mL	80 µg/mL	> 16 µg/mL	> 16 µg/mL	> 16 µg/mL	65.3 µg/mL (≈ 124 µM)	≥ 16 µg/mL	> 16 µg/mL	> 16 µg/mL	> 16 µg/mL	1.5%	> 65.3 µg/mL	> 16 µg/mL	>= 16 ug ml-1	≥ 16 µg/mL	Activity [17]: 0%; IC50 [17]: > 65.3 µg/mL; MIC (Human alphaherpesvirus 1 [18]): > 16 µg/mL; MIC (Punta Toro virus): > 16 µg/mL; MIC (Human alphaherpesvirus 2 [19]): > 16 µg/mL
CCNC(=S)Nc1ccc(-c2n[nH]c(=S)n2C)cc1	> 80 µg/mL	240 µg/mL (≈ 818 µM)	> 80 µg/mL	240 µg/mL (≈ 818 µM)	> 80 µg/mL	> 80 µg/mL	400 µg/mL	> 80 µg/mL	> 400 µg/mL	> 80 µg/mL	82.4 µg/mL (≈ 281 µM)	≥ 400 µg/mL	> 80 µg/mL	240 µg/mL (≈ 818 µM)	240 µg/mL (≈ 818 µM)	3%	> 82.4 µg/mL	> 400 µg/mL	400 µg/mL	≥ 400 µg/mL	Activity [17]: 0%; IC50 [17]: > 82.4 µg/mL; MIC (Human alphaherpesvirus 1 [18]): 240 µg/mL (≈ 818 µM); MIC (Punta Toro virus): > 80 µg/mL; MIC (Human alphaherpesvirus 2 [19]): 240 µg/mL (≈ 818 µM)
Cn1c(-c2ccc(NC(=S)Nc3ccccc3)cc2)n[nH]c1=S	> 80 µg/mL	48 µg/mL (≈ 141 µM)	> 80 µg/mL	> 80 µg/mL	> 16 µg/mL	> 16 µg/mL	80 µg/mL	> 16 µg/mL	> 80 µg/mL	> 80 µg/mL	42.8 µg/mL (≈ 125 µM)	400 µg/mL	> 80 µg/mL	> 80 µg/mL	> 80 µg/mL	35%	> 42.8 µg/mL	> 80 µg/mL	400 µg/mL	400 µg/mL	Activity [17]: 10%; IC50 [17]: > 42.8 µg/mL; MIC (Human alphaherpesvirus 1 [18]): 48 µg/mL (≈ 141 µM); MIC (Punta Toro virus): > 80 µg/mL; MIC (Human alphaherpesvirus 2 [19]): > 80 µg/mL
C=CCNC(=S)Nc1ccc(-c2nnc(SCc3ccc(Cl)cc3Cl)n2C)cc1	> 16 µg/mL	> 16 µg/mL	> 16 µg/mL	> 16 µg/mL	> 80 µg/mL	> 80 µg/mL	400 µg/mL	> 80 µg/mL	> 16 µg/mL	> 16 µg/mL	116 µg/mL (≈ 250 µM)	80 µg/mL	> 16 µg/mL	> 16 µg/mL	> 16 µg/mL	0.5%	> 116 µg/mL	> 16 µg/mL	80 µg/mL	80 µg/mL	Activity [17]: 5%; IC50 [17]: > 116 µg/mL; MIC (Human alphaherpesvirus 1 [18]): > 16 µg/mL; MIC (Punta Toro virus): > 16 µg/mL; MIC (Human alphaherpesvirus 2 [19]): > 16 µg/mL
C=CCNC(=S)Nc1ccc(-c2n[nH]c(=S)n2CC)cc1	> 80 µg/mL	240 µg/mL (≈ 751 µM)	> 80 µg/mL	240 µg/mL (≈ 751 µM)	> 80 µg/mL	> 80 µg/mL	400 µg/mL	> 80 µg/mL	> 80 µg/mL	> 80 µg/mL	57 µg/mL (≈ 178 µM)	400 µg/mL	> 80 µg/mL	240 µg/mL (≈ 751 µM)	240 µg/mL (≈ 751 µM)	8.5%	> 57 µg/mL	> 80 µg/mL	>= 80 ug ml-1	400 µg/mL	Activity [17]: 0%; IC50 [17]: > 57 µg/mL; MIC (Human alphaherpesvirus 1 [18]): 240 µg/mL (≈ 751 µM); MIC (Punta Toro virus): 80 µg/mL (≈ 250 µM); MIC (Human alphaherpesvirus 2 [19]): 240 µg/mL (≈ 751 µM)
